Compounds with a hit are over-represented: about 3.2% of the library has one in this group of screens.
CHO parental Ca = ATP-evoked calcium signal inhibitors, parental CHO, primary screen, counter-screen for OX1R antagonist project, cell-based, fluorescence, Fluo-8 calcium dye; parental CHO-K1, ATP-induced calcium, Fluo-8 fluorescence; inhibition, % at 5.6 µM; actives 0.63% (n = 330,000); AID 463079, 2010;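 active = inhibition above that plate's mean sample inhibition plus 3 SD, cut at about 26% in these data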
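material = parental CHO cells | also added = ATP as calcium-mobilizing challenge | dosing = single point at 5.6 µM | detection = intracellular calcium via Fluo-8 no-wash fluorescent dye | read-out = % inhibition | benchmarks = low control ATP plus DMSO, high control DMSO only | repeats = one well per compound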
zfTRPN1 agonist = zebrafish TRPN1 channel agonists, primary screen, cell-based, HEK293, calcium fluorescence; actives 0.18% (n = 220,000); HEK293 zebrafish TRPN1-YFP, Fluo-8 calcium fluorescence; 100% = response to 87 µM carbachol; transient receptor potential cation channel N1 (TRPN1/NompC), Danio rerio; activation, % at 3 µM;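 active = activation above its plate's cutoff, the mean activation of test wells on that plate plus 3 SD, cut at about 19% in these data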
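Material: zebrafish TRPN1-YFP in HEK293 cells; Doses: single test compound dose, 3 µM nominal, 0.3% DMSO; Timing: dye loading 1 h at 37 °C, then 30 min room temperature; Technique: intracellular calcium fluorescence with Fluo-8; Benchmarks: high carbachol 87 µM, low DMSO alone.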
GPR7 antag = GPR7 receptor antagonists, primary screen, cell-based, fluorescence, single concentration. Neuropeptides B/W receptor type 1 (Homo sapiens), P48145. GPR7-expressing cells, fluorescence antagonist assay. inhibition, % at 4.4 µM. actives 1.1% (n = 290,000). AID 1861, 2009; in the data active = inhibition above about 16%, passing the limit was not always enough;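 also: cells stimulated with the agonist NPW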
Target sequence (P48145 whole entry, looked up): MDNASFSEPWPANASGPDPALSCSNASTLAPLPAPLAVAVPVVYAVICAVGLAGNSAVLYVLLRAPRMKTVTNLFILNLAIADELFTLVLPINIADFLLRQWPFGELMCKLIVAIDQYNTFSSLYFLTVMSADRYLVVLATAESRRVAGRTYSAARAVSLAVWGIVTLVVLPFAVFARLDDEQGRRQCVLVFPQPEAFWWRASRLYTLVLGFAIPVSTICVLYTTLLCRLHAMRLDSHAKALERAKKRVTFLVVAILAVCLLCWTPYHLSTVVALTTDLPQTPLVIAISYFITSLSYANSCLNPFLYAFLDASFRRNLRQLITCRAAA
TRPML3 agonist = human TRPML3 channel agonists, primary screen, cell-based, HEK293 TRPML3-YFP, Fluo-8 calcium fluorescence, 3 µM. 100% = the carbachol control signal. actives 0.29% (n = 220,000). activation, % at 3 µM. Mucolipin-3 (Homo sapiens), Q8TDD5;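 active = activation above its plate's cutoff, the mean activation of the plate's test wells plus 3 SD, cut at about 12% in these data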
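Material: HEK293 cells stably carrying human TRPML3-YFP; compound dosing: single dose, 3 µM final nominal compound, 0.3% DMSO final; incubation: 1-h 37 °C dye load, 5-s basal, 120-s post-compound reads; technique: Fluo-8 intracellular calcium fluorescence, excitation 470-495 nm, emission 515-575 nm; read-out basis: percent activation from peak-to-basal fluorescence ratio, scaled between DMSO and carbachol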
OX1R antag-1 = antagonists of human orexin 1 receptor (OX1R). Orexin/Hypocretin receptor type 1 (Homo sapiens), O43613. OX1R-expressing cells, FRET antagonist read-out. inhibition, % at 6.6 µM. actives 1.8% (n = 330,000); in the data active = inhibition mostly above about 38%, no sharp cut-off; inactive = mostly below about 40%
Target sequence (O43613 whole entry, looked up): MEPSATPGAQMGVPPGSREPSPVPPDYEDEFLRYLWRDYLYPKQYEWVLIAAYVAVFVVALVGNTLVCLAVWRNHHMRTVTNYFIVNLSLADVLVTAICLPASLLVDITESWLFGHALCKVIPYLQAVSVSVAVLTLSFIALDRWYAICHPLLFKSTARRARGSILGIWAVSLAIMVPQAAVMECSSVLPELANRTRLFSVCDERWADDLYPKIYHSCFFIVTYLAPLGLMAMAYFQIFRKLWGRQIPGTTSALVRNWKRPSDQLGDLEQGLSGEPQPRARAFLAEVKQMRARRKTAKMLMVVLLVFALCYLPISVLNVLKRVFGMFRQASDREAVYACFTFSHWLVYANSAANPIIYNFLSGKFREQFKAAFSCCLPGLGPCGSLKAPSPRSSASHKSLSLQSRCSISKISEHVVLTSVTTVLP
OX1R antag-2 = OX1R (HCRTR1) antagonists, primary screen, fluorescence, CHO/OX1R cells, Fluo-8 calcium, orexin A; Fluo-8 calcium fluorescence; AID 434989, 2010; inhibition, % at 5 µM; actives 0.43% (n = 330,000);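 active = inhibition above its plate's threshold, mean inhibition of all tested compounds on the plate plus 3 SD, cut at about 37% in these data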
GPR7 antag cf = GPR7 receptor antagonists, confirmation, cell-based, fluorescence, single concentration. shares compounds with GPR7 antag. GPR7-expressing cells, calcium fluorescence antagonist mode. inhibition, % at 4.4 µM. actives 52% (n = 2,400); in the data active = inhibition above about 24%;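 also: stimulated with the GPR7 agonist NPW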
MCHR1 antagonist = MCHR1 antagonists in cells, counter-screen for GPR7 antagonist project, cell-based, fluorescence, human | shares compounds with GPR7 antag | MCHR1-expressing cells, fluorescence antagonist assay | actives 62% (n = 2,400) | inhibition, % at 4.4 µM; in the data active = inhibition above about 22%
Large screens that a line does not name were inactive (follow-up assays come after a bar, where shown).

CC(=O)Nc1ccc(NC2=CC(=O)c3ccccc3C2=O)cc1	none (no result: zfTRPN1 agonist, TRPML3 agonist)
O=c1c(/C=N/O)coc2ccc3ccccc3c12	GPR7 antag 27 | GPR7 antag cf inactive | MCHR1 antagonist inactive
COCCCNC(=S)NNC(=O)c1cc(C2CC2)nc2ccccc12	none (no result: CHO parental Ca, zfTRPN1 agonist, TRPML3 agonist, OX1R antag-1, OX1R antag-2)
c1ccc(Nc2ccccc2Nc2ccccn2)nc1	CHO parental Ca 49, zfTRPN1 agonist 88, GPR7 antag 53, TRPML3 agonist 68, OX1R antag-1 56, OX1R antag-2 50 | GPR7 antag cf inactive | MCHR1 antagonist inactive
COc1ccc(S(=O)(=O)N2CCN(C(c3ccccc3)c3ccccc3)CC2)cc1NC(C)=O	none (no result: zfTRPN1 agonist, TRPML3 agonist)
CCCCCc1ccc(OCCC[n+]2ccccc2)c(CCCCC)c1	none
CN1CCN(CC(=O)Nc2c(C(=O)C3CC3)oc3ccccc23)CC1	GPR7 antag 21 | GPR7 antag cf inactive | MCHR1 antagonist inactive
Cc1cccc(C)c1NC(=O)Cn1cc(C=O)c2ccccc21	none (no result: CHO parental Ca, zfTRPN1 agonist, TRPML3 agonist, OX1R antag-1, OX1R antag-2)
CCCCn1c(=N)n(CC(O)COc2ccc(C)cc2)c2ccccc21 (stereo unspecified)	GPR7 antag 36 | GPR7 antag cf 28 | MCHR1 antagonist 39
CCN1/C(=C/C=C/c2oc3ccc4ccccc4c3[n+]2CC)Oc2ccc3ccccc3c21	CHO parental Ca 64, zfTRPN1 agonist 73, GPR7 antag 45, TRPML3 agonist 31, OX1R antag-2 76 | GPR7 antag cf 55 | MCHR1 antagonist 58
Cc1c(Cl)cccc1NC(=S)N(Cc1cccs1)C1CCCC1	GPR7 antag 23 | GPR7 antag cf inactive | MCHR1 antagonist 27
Clc1cccc(CN2CCc3c([nH]c4ccccc34)C2)c1Cl	GPR7 antag 50 (no result: zfTRPN1 agonist, TRPML3 agonist) | GPR7 antag cf 47 | MCHR1 antagonist 29
CCCNS(=O)(=O)c1cccc(C(=O)OCc2cc(=O)oc3cc(OC)ccc23)c1	GPR7 antag 34, OX1R antag-2 55 (no result: zfTRPN1 agonist, TRPML3 agonist) | GPR7 antag cf 33 | MCHR1 antagonist 57
Cc1ccc(C(=O)c2oc3ccc(Cl)cc3c2NC(=O)CN2CCN(C)CC2)cc1	GPR7 antag 24 (no result: zfTRPN1 agonist, TRPML3 agonist) | GPR7 antag cf 29 | MCHR1 antagonist 42
CC(NS(=O)(=O)c1ccc(Cl)cc1)C(=O)NCCC1=CCCCC1 (stereo unspecified)	none
COc1cccc(NC(=O)c2nc(S(C)(=O)=O)ncc2Cl)c1	GPR7 antag 33 (no result: zfTRPN1 agonist, TRPML3 agonist) | GPR7 antag cf 42 | MCHR1 antagonist 33
COC(=O)c1ccccc1S(=O)(=O)N1CCC(C(=O)NCCC2=CCCCC2)CC1	none (no result: zfTRPN1 agonist, GPR7 antag, TRPML3 agonist)
COc1ccccc1NC(=O)Oc1cccc(OC(=O)c2ccccc2)c1	none | GPR7 antag cf inactive | MCHR1 antagonist inactive
COC(=O)c1cc(S(=O)(=O)NCc2cccs2)c[nH]1	none (no result: zfTRPN1 agonist, TRPML3 agonist)
CC1CCN(C(=O)c2cc(S(=O)(=O)N3CCCCC3)c[nH]2)CC1	GPR7 antag 27 (no result: zfTRPN1 agonist, TRPML3 agonist) | GPR7 antag cf inactive | MCHR1 antagonist inactive
COc1ccc(C(OCC(O)CNCCc2ccccc2)c2ccc(OC)cc2)cc1 (stereo unspecified)	GPR7 antag 61 (no result: CHO parental Ca, zfTRPN1 agonist, TRPML3 agonist, OX1R antag-1, OX1R antag-2) | GPR7 antag cf 35 | MCHR1 antagonist 53
O=C(c1cc(-c2cccnc2)nc2ccccc12)N1CCCc2ccccc21	GPR7 antag 24 | GPR7 antag cf inactive | MCHR1 antagonist 23
CC(C)NC(=O)NC(=O)CSc1nnc(COc2ccccc2F)n1C(C)C1CC2CCC1C2 (stereo unspecified)	CHO parental Ca 70, GPR7 antag 32 | GPR7 antag cf 28 | MCHR1 antagonist 54
N=c1n(Cc2ccccc2)c2ccccc2n1CC(O)COc1ccccc1 (stereo unspecified)	none
O=C(CSc1nnc(Cc2cccs2)n1Cc1ccco1)Nc1ccc(Cl)cc1Cl	GPR7 antag 28 | GPR7 antag cf 31 | MCHR1 antagonist 34
COc1ccc2c(COC(=O)CNS(=O)(=O)c3ccccc3)cc(=O)oc2c1	none (no result: zfTRPN1 agonist, GPR7 antag, TRPML3 agonist)
O=c1cc(-c2c(F)c(F)c(F)c(F)c2F)oc2ccccc12	none
COc1ccc(OC)c(N(C(=O)c2ccco2)C(C(=O)NC2CCCC2)c2cc(OC)c(OC)c(OC)c2)c1 (stereo unspecified)	GPR7 antag 32 (no result: zfTRPN1 agonist, TRPML3 agonist) | GPR7 antag cf inactive | MCHR1 antagonist inactive
CC(=O)c1cccc(NS(=O)(=O)c2ccc(C(=O)Nc3ccccc3)cc2)c1	CHO parental Ca 71, GPR7 antag 22, OX1R antag-1 74, OX1R antag-2 70 (no result: zfTRPN1 agonist, TRPML3 agonist) | GPR7 antag cf 29 | MCHR1 antagonist 50
CCCOc1ccc(/C=N/NC(=O)CN(c2ccc(OCC)cc2)S(C)(=O)=O)cc1	none
CC1CCCC(NC(=O)C2CCN(S(=O)(=O)N3CCCCCC3)CC2)C1C (stereo unspecified)	none
CC(C)C[C@H](NC(=O)[C@@H]1Cc2c([nH]c3ccccc23)C2c3ccccc3C(=O)N21)C(=O)N1CCC[C@@H]1C(=O)O (stereo partly specified)	none (no result: zfTRPN1 agonist, TRPML3 agonist)
Cc1ccc(-n2[nH]c3c4c(ccc3c2=O)C(=O)c2ccccc2C4=O)cc1	none
Cc1cc(/C=C2\SC(=S)NC2=O)c(C)n1-c1ccc(O)cc1	none
Cc1sc(NC(=O)C2CCCCC2C(=O)O)c(C(N)=O)c1C (stereo unspecified)	GPR7 antag 22 | GPR7 antag cf inactive | MCHR1 antagonist inactive
CS(=O)(=O)c1nc(-c2ccc(Br)cc2)cc(-c2ccccc2)c1C#N	none
COc1ccc(S(=O)(=O)N2CCCCC2)cc1NC(=O)c1[nH]c(C)c(C(C)=O)c1C	none (no result: zfTRPN1 agonist, GPR7 antag, TRPML3 agonist)
COc1ccccc1N(C(=O)c1cncc(Br)c1)c1nc(-c2ccc(C)cc2)cs1	none
O=C(OCc1ccccc1)N1CCc2ccccc21	none (no result: zfTRPN1 agonist, TRPML3 agonist)
Cc1ccc(S(=O)(=O)N2C[C@@H]3[C@H]4CC[C@H](C4)[C@@H]3[C@@H](C)[C@@H]2c2ccco2)cc1	none (no result: zfTRPN1 agonist, GPR7 antag, TRPML3 agonist)
COc1ccc([C@H]2/C=C\CN(Cc3ccc(N(C)C)cc3)[C@@H](C)C(=O)N2Cc2ccc(F)cc2)cc1	none (no result: zfTRPN1 agonist, GPR7 antag, TRPML3 agonist)
COc1cc(/C=C(\NC(=O)c2ccccc2)C(=O)NC(C(=O)O)c2ccccc2)cc(OC)c1OC (stereo unspecified)	none (no result: zfTRPN1 agonist, TRPML3 agonist)
Cc1ccc(NS(=O)(=O)c2ccc(C(=O)NCC(c3ccco3)N(C)C)cc2)cc1 (stereo unspecified)	GPR7 antag 34 (no result: zfTRPN1 agonist, TRPML3 agonist) | GPR7 antag cf 52 | MCHR1 antagonist 43
